Laboratory results reported in paper PMC5519285 (Pharmacology, biochemistry, and behavior, 2017).
“Also recorded” adds a separate entry of the source. Like-named read-outs stand apart in the source and are kept apart here. Marks after values point to notes of the source that are not given here.

Legend:
[1] = ref Poe et al., 2016; cited from earlier work
rats [2] = assay: Pentylenetetrazole; type: in vivo, rat; settings: i.p.
How it was run: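 Male Sprague Dawley rats (90–110 g), test compound suspended in 1% hydroxyethylcellulose/0.05% tween 80/0.05% antifoam, given 30 mg/kg i.p. 30 min before testing. Percent of rats without clonic convulsions recorded, 5 rats/group (vehicle 20), Fisher's exact test.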

rats [3] = settings: cited from earlier work
mice = settings: ref Lewter et al., 2017; cited from earlier work
hGABAAR (α3β3γ2) = hGABAAR (α3β3γ2) (Homo sapiens, UniProt P18507+P34903); type: cell-based
Sequence of hGABAAR (α3β3γ2) (P34903 29-492): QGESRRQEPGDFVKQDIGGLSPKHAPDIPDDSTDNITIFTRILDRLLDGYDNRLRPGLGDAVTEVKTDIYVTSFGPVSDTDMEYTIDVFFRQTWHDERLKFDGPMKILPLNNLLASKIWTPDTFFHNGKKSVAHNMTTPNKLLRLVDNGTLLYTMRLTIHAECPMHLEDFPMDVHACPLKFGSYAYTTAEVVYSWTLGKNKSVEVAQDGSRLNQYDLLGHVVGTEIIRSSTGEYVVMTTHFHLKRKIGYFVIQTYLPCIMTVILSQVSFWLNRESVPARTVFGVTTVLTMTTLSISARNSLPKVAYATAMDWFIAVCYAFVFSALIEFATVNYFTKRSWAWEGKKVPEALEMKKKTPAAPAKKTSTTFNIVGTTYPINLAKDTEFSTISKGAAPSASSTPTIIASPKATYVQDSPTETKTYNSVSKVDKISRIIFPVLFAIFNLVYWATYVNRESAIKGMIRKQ
Sequence of hGABAAR (α3β3γ2) (P28472 26-473 partner): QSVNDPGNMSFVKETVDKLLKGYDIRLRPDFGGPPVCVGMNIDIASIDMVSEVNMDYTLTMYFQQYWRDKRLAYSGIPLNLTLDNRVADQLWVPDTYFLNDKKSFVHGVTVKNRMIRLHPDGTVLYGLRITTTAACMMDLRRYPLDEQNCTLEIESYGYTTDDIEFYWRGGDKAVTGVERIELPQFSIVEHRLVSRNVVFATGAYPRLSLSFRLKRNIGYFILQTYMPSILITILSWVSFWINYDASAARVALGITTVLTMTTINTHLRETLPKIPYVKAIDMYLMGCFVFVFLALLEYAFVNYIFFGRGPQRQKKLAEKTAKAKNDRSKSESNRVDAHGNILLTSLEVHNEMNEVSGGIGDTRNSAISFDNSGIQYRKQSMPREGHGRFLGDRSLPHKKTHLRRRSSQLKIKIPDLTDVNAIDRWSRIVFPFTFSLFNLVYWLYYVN
Sequence of hGABAAR (α3β3γ2) (P18507 40-475): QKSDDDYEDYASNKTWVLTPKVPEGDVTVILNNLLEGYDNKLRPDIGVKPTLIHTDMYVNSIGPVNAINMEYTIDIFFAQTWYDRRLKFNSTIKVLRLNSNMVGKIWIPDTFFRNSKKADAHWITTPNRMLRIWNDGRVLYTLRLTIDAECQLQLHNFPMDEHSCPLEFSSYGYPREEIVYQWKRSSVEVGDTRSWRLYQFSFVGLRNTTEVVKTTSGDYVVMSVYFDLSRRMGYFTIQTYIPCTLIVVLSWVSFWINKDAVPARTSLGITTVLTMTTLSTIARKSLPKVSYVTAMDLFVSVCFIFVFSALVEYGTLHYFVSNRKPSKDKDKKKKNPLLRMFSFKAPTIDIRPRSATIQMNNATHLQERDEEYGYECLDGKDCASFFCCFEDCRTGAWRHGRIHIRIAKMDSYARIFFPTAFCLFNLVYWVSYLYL

hGABAAR (α5β3γ2) = hGABAAR (α5β3γ2) (Homo sapiens, UniProt P18507+P31644); type: cell-based
Sequence of hGABAAR (α5β3γ2) (P31644 32-462): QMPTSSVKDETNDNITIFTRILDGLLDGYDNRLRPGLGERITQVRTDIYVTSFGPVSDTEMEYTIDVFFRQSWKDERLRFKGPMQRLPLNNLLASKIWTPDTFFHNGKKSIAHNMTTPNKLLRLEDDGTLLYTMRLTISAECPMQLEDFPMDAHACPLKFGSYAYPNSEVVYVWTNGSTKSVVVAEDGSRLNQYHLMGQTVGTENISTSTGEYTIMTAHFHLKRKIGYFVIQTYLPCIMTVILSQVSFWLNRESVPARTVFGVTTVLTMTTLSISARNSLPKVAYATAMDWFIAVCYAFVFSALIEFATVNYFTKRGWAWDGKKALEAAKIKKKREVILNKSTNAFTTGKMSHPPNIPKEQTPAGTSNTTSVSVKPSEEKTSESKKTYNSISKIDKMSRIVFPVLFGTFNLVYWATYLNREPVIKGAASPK
Sequence of hGABAAR (α5β3γ2) (P28472 26-473 partner): as the sequence (P28472 26-473 partner) above
Sequence of hGABAAR (α5β3γ2) (P18507 40-475): as the sequence (P18507 40-475) above

hGABAAR (α2β3γ2) = hGABAAR (α2β3γ2) (Homo sapiens, UniProt P18507+P47869); type: cell-based
Sequence of hGABAAR (α2β3γ2) (P47869 29-451): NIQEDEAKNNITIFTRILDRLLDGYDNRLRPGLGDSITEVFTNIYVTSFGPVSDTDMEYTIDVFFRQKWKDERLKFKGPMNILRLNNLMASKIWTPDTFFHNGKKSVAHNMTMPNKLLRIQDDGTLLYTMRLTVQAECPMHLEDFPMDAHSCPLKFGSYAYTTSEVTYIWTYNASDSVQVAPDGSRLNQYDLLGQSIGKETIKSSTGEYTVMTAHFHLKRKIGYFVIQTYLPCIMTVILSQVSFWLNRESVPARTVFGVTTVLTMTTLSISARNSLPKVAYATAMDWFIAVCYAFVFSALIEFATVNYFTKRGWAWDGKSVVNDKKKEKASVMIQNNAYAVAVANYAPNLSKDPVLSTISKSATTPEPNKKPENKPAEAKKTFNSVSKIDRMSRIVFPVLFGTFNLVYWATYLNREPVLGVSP
Sequence of hGABAAR (α2β3γ2) (P28472 26-473 partner): as the sequence (P28472 26-473 partner) above
Sequence of hGABAAR (α2β3γ2) (P18507 40-475): as the sequence (P18507 40-475) above

hGABAAR (α1β3γ2) = hGABAAR (α1β3γ2) (Homo sapiens, UniProt P14867+P18507); type: cell-based; settings: HEK293 cells, human α1β3γ2, peak GABA EC15-evoked current
Sequence of hGABAAR (α1β3γ2) (P14867 28-456): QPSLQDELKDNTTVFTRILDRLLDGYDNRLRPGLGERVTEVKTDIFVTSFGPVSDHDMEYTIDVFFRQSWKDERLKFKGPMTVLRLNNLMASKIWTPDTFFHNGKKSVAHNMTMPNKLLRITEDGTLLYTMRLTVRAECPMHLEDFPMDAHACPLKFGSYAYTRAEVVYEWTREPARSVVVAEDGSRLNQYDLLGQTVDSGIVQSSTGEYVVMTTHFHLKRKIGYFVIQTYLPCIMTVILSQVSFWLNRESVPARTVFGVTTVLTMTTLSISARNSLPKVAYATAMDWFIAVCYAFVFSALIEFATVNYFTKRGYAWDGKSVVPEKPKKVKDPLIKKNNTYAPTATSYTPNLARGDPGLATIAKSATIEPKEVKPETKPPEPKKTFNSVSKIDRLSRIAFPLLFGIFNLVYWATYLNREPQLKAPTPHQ
Sequence of hGABAAR (α1β3γ2) (P28472 26-473 partner): as the sequence (P28472 26-473 partner) above
Sequence of hGABAAR (α1β3γ2) (P18507 40-475): as the sequence (P18507 40-475) above

Compound: C#Cc1ccc2c(c1)C(c1ccccn1)=NCc1c(C(=O)OCC)ncn1-2 [HZ-166]
- marble-burying [1]: decreased marble-burying
- reduction of convulsions induced by PTZ (rats [2]; 30 mg/kg): 60%
- activity in Vogel conflict test (punished drinking) (rats [3]; ref Poe et al., 2016): not active

Compound: C#Cc1ccc2c(c1)C(c1ccccn1)=NCc1c(-c3cnco3)ncn1-2 [Compound 9, 5-(8-Ethynyl-6-(pyridin-2-yl)-4H-benzo[f]imidazo[1,5-a][1,4]diazepin-3-yl)oxazole]
- acid-induced pain behaviors (mice): attenuated acid-induced pain behaviors
- activity in Vogel conflict test (punished drinking) (rats [3]; ref Poe et al., 2016, listed as KRM-II-81): increased punished drinking; also recorded: efficacious

Compound: NCCCC(=O)O [GABA]
- average maximum negative current amplitude (hGABAAR (α3β3γ2); saturating concentration of GABA, α3β3γ2): 1.0 nA
- average maximum negative current amplitude (hGABAAR (α5β3γ2); saturating concentration of GABA, α5β3γ2): 0.9 nA
- average maximum negative current amplitude (hGABAAR (α2β3γ2); saturating concentration of GABA, α2β3γ2): 0.8 nA

Compound: CCCC(CCC)C(=O)O [Valpro, valproic acid]
- Anticonvulsant Effect (percent of animals protected, no clonic convulsions) (rats [2]; valproic acid 300 mg/kg, 35 mg/kg pentylenetetrazole s.c.): 100 ^* percent

Compound: CN1C(=O)CN=C(c2ccccc2)c2cc(Cl)ccc21 [Diazepam, diazepam]
- GABAA-a1 Max (%GABA) (hGABAAR (α1β3γ2)): 171.9 %GABA
- GABAA-a3 Max (%GABA) (hGABAAR (α3β3γ2); HEK293 cells, human α3β3γ2, peak GABA EC15-evoked current): 265.6 %GABA
- GABAA-a5 Max (%GABA) (hGABAAR (α5β3γ2); HEK293 cells, human α5β3γ2, peak GABA EC15-evoked current): 220.7 %GABA
- GABAA-a2 Max (%GABA) (hGABAAR (α2β3γ2); HEK293 cells, human α2β3γ2, peak GABA EC15-evoked current): 203.4 %GABA
